Experimental data: ChEMBL document CHEMBL3627716, “Structure-activity relationship studies of the lipophilic tail region of sphingosine kinase 2 inhibitors” (Bioorg Med Chem Lett, 2015)

Columns and labels:
[1] = molecular target: T1, Sphingosine kinase 2 (Mus musculus) (UniProt Q9JIA7); experiment: Inhibition of mouse recombinant SphK2 assessed as remaining enzyme activity at 10 uM using gamma[32P]ATP incubated for 20 mins by liquid scintillation counting method
T1 sequence (whole entry): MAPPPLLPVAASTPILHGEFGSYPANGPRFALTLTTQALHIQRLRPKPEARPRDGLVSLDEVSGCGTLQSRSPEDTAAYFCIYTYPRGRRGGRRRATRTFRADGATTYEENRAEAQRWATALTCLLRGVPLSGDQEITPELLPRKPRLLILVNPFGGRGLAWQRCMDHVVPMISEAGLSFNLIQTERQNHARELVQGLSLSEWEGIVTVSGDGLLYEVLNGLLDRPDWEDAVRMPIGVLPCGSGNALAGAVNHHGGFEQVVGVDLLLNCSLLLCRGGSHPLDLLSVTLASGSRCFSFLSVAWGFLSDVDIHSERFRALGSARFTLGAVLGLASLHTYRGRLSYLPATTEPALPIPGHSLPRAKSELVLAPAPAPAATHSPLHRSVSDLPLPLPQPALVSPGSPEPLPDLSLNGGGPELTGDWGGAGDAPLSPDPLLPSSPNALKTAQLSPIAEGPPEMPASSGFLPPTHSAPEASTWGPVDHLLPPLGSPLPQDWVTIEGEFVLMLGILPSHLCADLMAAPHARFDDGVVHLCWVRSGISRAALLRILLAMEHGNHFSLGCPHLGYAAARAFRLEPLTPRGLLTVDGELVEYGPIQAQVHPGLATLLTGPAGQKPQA
In short: (§1)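 Cell lysate containing recombinant mouse SphK2 incubated with sphingosine and γ-[³²P]ATP, with or without inhibitor, 20 min. Reactions extracted, ³²P-S1P separated by TLC and counted by liquid scintillation. Activity reported as ³²P-S1P formed; screened at 10 μM, with some compounds also assayed at 1 μM. Each value is the mean of two experiments.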

[2] = molecular target: T1, Sphingosine kinase 2 (Mus musculus); experiment: Inhibition of mouse recombinant SphK2 assessed as remaining enzyme activity at 1 uM using gamma[32P]ATP incubated for 20 mins by liquid scintillation counting method; in short: as §1

Row | Structure (SMILES) | Activity [1] [%] | Activity [2] [%]
1 | N=C(N)N1CCC[C@H]1c1nc(-c2ccc(I)cc2)no1 | 63 | 
2 | CCCCCCCCCCCCCCc1ccc(-c2noc([C@@H]3CCCN3C(=N)N)n2)cc1 | 16 | 52
3 | CC(C)CC(=O)N1CCN(c2ccc(-c3noc([C@@H]4CCCN4C(=N)N)n3)cc2)CC1 | 90 | 
4 | CN1CCN(c2ccc(-c3noc([C@@H]4CCN4C(=N)N)n3)cc2)CC1 | 90 | 
5 | CCCCCCc1ccc(-c2noc([C@@H]3CCN3C(=N)N)n2)cc1 | 45 | 86
6 | N=C(N)N1CCC[C@H]1c1nc(-c2ccc(CS(=O)(=O)c3ccccc3)cc2)no1 | 88 | 
7 | N=C(N)N1CCC[C@H]1c1nc(-c2ccc(N3CCN(C(=O)Cc4ccccc4)CC3)cc2)no1 | 86 | 
8 | CCCCCCc1ccc(-c2noc([C@@H]3CCCN3C(=N)N)n2)cc1 | 35 | 76
9 | CCCCCCCCCCc1ccc(-c2noc([C@@H]3CCN3C(=N)N)n2)cc1 | 12 | 
10 | CCCCCCCCc1noc([C@@H]2CCCN2C(=N)N)n1 | 88 | 
11 | N=C(N)N1CC[C@H]1c1nc(-c2ccc(-c3ccccc3)cc2)no1 | 91 | 
12 | N=C(N)N1CCC[C@H]1c1nc(-c2ccc(CCc3ccccc3)cc2)no1 | 70 | 
13 | CCCCCCCCCCCCCCCCc1noc([C@@H]2CCCN2C(=N)N)n1 | 52 | 
14 | N=C(N)N1CCC[C@H]1c1nc(-c2ccc(N3CCN(Cc4ccccc4)CC3)cc2)no1 | 89 | 
15 | CCOCc1cc(C)cc(Cc2ccc(-c3noc([C@@H]4CCCN4C(=N)N)n3)cc2)c1 | 46 | 99
16 | CCCCCCCCc1ccc(-c2noc([C@@H]3CCCN3C(=N)N)n2)cc1 | 9 | 44
17 | N=C(N)N1CC[C@H]1c1nc(-c2ccc(N3CCOCC3)cc2)no1 | 94 | 
18 | CCCCCCCCCCCCc1ccc(-c2noc([C@@H]3CCCN3C(=N)N)n2)cc1 | 15 | 56
19 | CCCCCCCCCCc1ccc(-c2noc([C@@H]3CCCN3C(=N)N)n2)cc1 | 9 | 46
20 | CCCCCCCCCCCCc1noc([C@@H]2CCCN2C(=N)N)n1 | 57 | 
21 | N=C(N)N1CCC[C@H]1c1nc(-c2ccc(N3CCN(C(=O)C45CC6CC(CC(C6)C4)C5)CC3)cc2)no1 | 87 | 
